Experimental data from ChEMBL document CHEMBL1126582, “Symmetry-based inhibitors of HIV protease. Structure-activity studies of acylated 2,4-diamino-1,5-diphenyl-3-hydroxypentane and 2,5-diamino-1,6-diphenylhexane-3,4-diol” (J Med Chem, 1993).
Converted amounts (≈) assume the structure as drawn.

Assays:
[1] = In vitro for cytotoxicity in MT-4 lymphocytes in the absence of HIV infection; assay type: cell-based, MT4; details: human
Method in brief: (§1)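 Uninfected MT-4 lymphocytes were cultured with compound. CC50 is the concentration at which 50% of cells remain viable.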

[2] = Estimated solubility (buffer pH 7.4); assay type: ADME; details: read-out: S
Method in brief: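 Solubility was estimated in pH 7.4 phosphate buffer.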

[3] = biological target: Human immunodeficiency virus type 1 protease (Human immunodeficiency virus 1, UniProt Q72874); test: Inhibition of purified recombinant HIV-1 protease in a fluorogenic assay
Method in brief: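 Purified recombinant HIV-1 protease, with cleavage of the fluorogenic substrate DABCYL-[…]-Pro-Ile-Val-Gln-EDANS as read-out. Value is the inhibitor concentration giving 50% inhibition of protease activity.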

[4] = tested on: Human immunodeficiency virus 1; test: Compound was tested in vitro for inhibition of cytopathic effect of HIV-1 3B in MT-4 lymphocytes; assay type: functional, organism-based
Method in brief: (§2)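 MT-4 lymphocytes were infected with HIV-1 3B at an MOI of either 0.001 or 0.032 tissue culture infective dose per cell. EC50 is the concentration preventing 50% of viral cytopathic effect, from a single triplicate assay. No effect means no activity up to 100 μM or up to the cytotoxic concentration.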

[5] = tested on: Human immunodeficiency virus 1; test: In vitro for inhibition of cytopathic effect of HIV-1 3B in MT-4 lymphocytes.; assay type: functional, organism-based; method in brief: as §2
MT4 = test: In vitro for cytotoxicity in MT-4 lymphocytes in the absence of HIV infection.; assay type: functional; details: Homo sapiens; method in brief: as §1

SMILES	CC50 [1]	solubility [2]	IC50 [3]	EC50 [4]	EC50 [5]	CC50 (MT4)
CC(C)[C@H](NC(=O)N1CCN(c2ccccc2)CC1)C(=O)N[C@@H](Cc1ccccc1)[C@@H](O)[C@@H](O)[C@H](Cc1ccccc1)NC(=O)[C@H](NC(=O)N1CCN(c2ccccc2)CC1)C(C)C	18 µM	1 µg/mL (≈ 1.14 µM)	1.4 nM	1.7 µM		
CC(C)[C@H](NS(=O)(=O)CCc1ccccn1)C(=O)N[C@@H](Cc1ccccc1)[C@H](O)[C@H](O)[C@H](Cc1ccccc1)NC(=O)[C@H](NS(=O)(=O)CCc1ccccn1)C(C)C	> 100 µM	0.047 µg/mL (≈ 0.0561 µM)	1.6 nM	1.8 µM		
CC(C)[C@H](NC(=O)CCc1cccnc1)C(=O)N[C@@H](Cc1ccccc1)C(O)[C@H](Cc1ccccc1)NC(=O)[C@H](NC(=O)CCc1cccnc1)C(C)C (stereo partly specified)	55 µM		22 nM	10 µM		
CC(C)[C@H](NS(=O)(=O)CCc1ccccn1)C(=O)N[C@@H](Cc1ccccc1)[C@@H](O)[C@H](O)[C@H](Cc1ccccc1)NC(=O)[C@H](NS(=O)(=O)CCc1ccccn1)C(C)C	> 100 µM		< 1 nM	1.5 µM		
CC(C)[C@H](NC(=O)N1CCN(Cc2ccccc2)CC1)C(=O)N[C@@H](Cc1ccccc1)[C@H](O)[C@H](O)[C@H](Cc1ccccc1)NC(=O)[C@H](NC(=O)N1CCN(Cc2ccccc2)CC1)C(C)C	> 100 µM	1.7 µg/mL (≈ 1.88 µM)	9 nM	9.4 µM		
CC(C)[C@H](NS(=O)(=O)CCc1ccncc1)C(=O)N[C@@H](Cc1ccccc1)[C@@H](O)[C@H](O)[C@H](Cc1ccccc1)NC(=O)[C@H](NS(=O)(=O)CCc1ccncc1)C(C)C	> 100 µM	32 µg/mL (≈ 38.2 µM)	24 nM	16 µM		
CC(C)[C@H](NS(=O)(=O)CCc1ccncc1)C(=O)N[C@@H](Cc1ccccc1)[C@H](O)[C@H](O)[C@H](Cc1ccccc1)NC(=O)[C@H](NS(=O)(=O)CCc1ccncc1)C(C)C	> 100 µM	55 µg/mL (≈ 65.7 µM)	13 nM	19 µM		
CC(C)[C@H](NC(=O)NCc1ccccn1)C(=O)N[C@@H](Cc1ccccc1)C(O)[C@H](Cc1ccccc1)NC(=O)[C@H](NC(=O)NCc1ccccn1)C(C)C (stereo partly specified)		53 µg/mL (≈ 71.9 µM)	10 nM		6100 nM	> 100 µM
CC(C)[C@H](NC(=O)OCCN1CCOCC1)C(=O)N[C@@H](Cc1ccccc1)[C@@H](O)[C@@H](O)[C@H](Cc1ccccc1)NC(=O)[C@H](NC(=O)OCCN1CCOCC1)C(C)C	> 100 µM	132 µg/mL (≈ 162 µM)	20 nM	14 µM		
CC(C)[C@H](NC(=O)N(C)Cc1cccnc1)C(=O)N[C@@H](Cc1ccccc1)[C@@H](O)[C@H](O)[C@H](Cc1ccccc1)NC(=O)[C@H](NC(=O)N(C)Cc1cccnc1)C(C)C		153 µg/mL (≈ 192 µM)	< 1 nM		1700 nM	> 100 µM
CC(C)[C@H](NC(=O)N(C)Cc1cscn1)C(=O)N[C@@H](Cc1ccccc1)[C@H](O)[C@H](O)[C@H](Cc1ccccc1)NC(=O)[C@H](NC(=O)N(C)Cc1cscn1)C(C)C		6.5 µg/mL (≈ 8.05 µM)	< 1 nM		500 nM	> 100 µM
CC(C)[C@H](NC(=O)OCCN1CCOCC1)C(=O)N[C@@H](Cc1ccccc1)[C@@H](O)[C@H](Cc1ccccc1)NC(=O)[C@H](NC(=O)OCc1ccccc1)C(C)C	> 100 µM	6.8 µg/mL (≈ 8.95 µM)	9 nM	6.9 µM		
CC(C)[C@H](NC(=O)N1CCN(Cc2ccccc2)CC1)C(=O)N[C@@H](Cc1ccccc1)[C@@H](O)[C@@H](O)[C@H](Cc1ccccc1)NC(=O)[C@H](NC(=O)N1CCN(Cc2ccccc2)CC1)C(C)C	17 µM	9 µg/mL (≈ 9.96 µM)	7.8 nM	4.3 µM		
CC(C)[C@H](NC(=O)N(C)Cc1ccccn1)C(=O)N[C@@H](Cc1ccccc1)[C@@H](O)[C@@H](O)[C@H](Cc1ccccc1)NC(=O)[C@H](NC(=O)N(C)Cc1ccccn1)C(C)C		225 µg/mL (≈ 283 µM)	1.66 nM		1500 nM	> 100 µM
CC(C)[C@H](NS(=O)(=O)CCc1ccccn1)C(=O)N[C@@H](Cc1ccccc1)[C@@H](O)[C@@H](O)[C@H](Cc1ccccc1)NC(=O)[C@H](NS(=O)(=O)CCc1ccccn1)C(C)C	> 100 µM	26 µg/mL (≈ 31.1 µM)	< 1 nM	2 µM		
CC(C)[C@H](NC(=O)N(C)Cc1nccs1)C(=O)N[C@@H](Cc1ccccc1)[C@H](O)[C@@H](O)[C@H](Cc1ccccc1)NC(=O)[C@H](NC(=O)N(C)Cc1csc(N)n1)C(C)C	> 100 µM	196 µg/mL (≈ 238 µM)	< 1 nM	1.6 µM		
CC(C)[C@H](NC(=O)N1CCOCC1)C(=O)N[C@@H](Cc1ccccc1)[C@H](O)[C@H](O)[C@H](Cc1ccccc1)NC(=O)[C@H](NC(=O)N1CCOCC1)C(C)C	> 100 µM		43 nM	88 µM		

SMILES	CC50 [1]	solubility [2]	IC50 [3]	EC50 [4]	EC50 [5]	CC50 (MT4)
CC(C)[C@H](NC(=O)N(C)CCc1ccccn1)C(=O)N[C@@H](Cc1ccccc1)[C@@H](O)[C@H](O)[C@H](Cc1ccccc1)NC(=O)[C@H](NC(=O)N(C)CCc1ccccn1)C(C)C		66 µg/mL (≈ 80.2 µM)	5.2 nM		4200 nM	61 µM
CC(C)[C@H](NC(=O)N(C)CCc1ccccn1)C(=O)N[C@@H](Cc1ccccc1)[C@H](O)[C@H](O)[C@H](Cc1ccccc1)NC(=O)[C@H](NC(=O)N(C)CCc1ccccn1)C(C)C		86 µg/mL (≈ 104 µM)	31 nM		12000 nM	95 µM
CC(C)[C@H](NC(=O)N(C)Cc1ccccn1)C(=O)N[C@@H](Cc1ccccc1)[C@H](O)[C@@H](O)[C@H](Cc1ccccc1)NC(=O)[C@H](NC(=O)N(C)Cc1cscn1)C(C)C		1 µg/mL (≈ 1.25 µM)	< 1 nM		200 nM	> 100 µM
CC(C)[C@H](NC(=O)N(C)Cc1ccccn1)C(=O)N[C@@H](Cc1ccccc1)[C@H](O)[C@@H](O)[C@H](Cc1ccccc1)NC(=O)[C@H](NC(=O)N(C)Cc1cccnc1)C(C)C		420 µg/mL (≈ 528 µM)	< 1 nM		480 nM	> 100 µM
CC(C)[C@H](NC(=O)/C=C/c1cccnc1)C(=O)N[C@@H](Cc1ccccc1)[C@@H](O)[C@@H](O)[C@H](Cc1ccccc1)NC(=O)[C@H](NC(=O)/C=C/c1cccnc1)C(C)C		23 µg/mL (≈ 30.2 µM)	5.3 nM		6200 nM	> 100 µM
CC(C)[C@H](NC(=O)N(C)Cc1ccccn1)C(=O)N[C@@H](Cc1ccccc1)[C@H](O)[C@@H](O)[C@H](Cc1ccccc1)NC(=O)[C@H](NC(=O)N(C)Cc1nccs1)C(C)C		10.9 µg/mL (≈ 13.6 µM)	< 1 nM		220 nM	> 100 µM
CC(C)[C@H](NC(=O)c1ccc2ccccc2n1)C(=O)N[C@@H](Cc1ccccc1)C(O)[C@H](Cc1ccccc1)NC(=O)[C@H](NC(=O)c1ccc2ccccc2n1)C(C)C (stereo partly specified)		0.23 µg/mL (≈ 0.295 µM)	1.6 nM		2100 nM	> 100 µM
CC(C)[C@H](NC(=O)N(C)Cc1nc2ccccc2[nH]1)C(=O)N[C@@H](Cc1ccccc1)[C@H](O)[C@H](O)[C@H](Cc1ccccc1)NC(=O)[C@H](NC(=O)N(C)Cc1nc2ccccc2[nH]1)C(C)C		18 µg/mL (≈ 20.6 µM)	< 1 nM		1900 nM	31 µM
CC(C)[C@H](NC(=O)N(C)Cc1cscn1)C(=O)N[C@@H](Cc1ccccc1)[C@@H](O)[C@@H](O)[C@H](Cc1ccccc1)NC(=O)[C@H](NC(=O)N(C)Cc1cscn1)C(C)C		286 µg/mL (≈ 354 µM)	< 1 nM		630 nM	> 100 µM
CC(C)[C@H](NC(=O)OCc1ccccn1)C(=O)N[C@@H](Cc1ccccc1)[C@H](O)[C@H](O)[C@H](Cc1ccccc1)NC(=O)[C@H](NC(=O)OCc1ccccn1)C(C)C		0.21 µg/mL (≈ 0.273 µM)	< 1 nM		230 nM	> 100 µM
CC(C)[C@H](NC(=O)OCc1ccncc1)C(=O)N[C@@H](Cc1ccccc1)[C@H](O)[C@H](O)[C@H](Cc1ccccc1)NC(=O)[C@H](NC(=O)OCc1ccncc1)C(C)C		0.62 µg/mL (≈ 0.806 µM)	2.3 nM		600 nM	> 100 µM
CC(C)[C@H](NC(=O)CCc1ccccn1)C(=O)N[C@@H](Cc1ccccc1)C(O)[C@H](Cc1ccccc1)NC(=O)[C@H](NC(=O)CCc1ccccn1)C(C)C (stereo partly specified)	> 100 µM		12 nM	2.2 µM		
CC(C)[C@H](NC(=O)OCc1cccnc1)C(=O)N[C@@H](Cc1ccccc1)[C@@H](O)[C@H](Cc1ccccc1)NC(=O)[C@H](NC(=O)OCc1ccccc1)C(C)C		0.9 µg/mL (≈ 1.22 µM)	4 nM		2800 nM	> 100 µM
CC(C)[C@H](NC(=O)CCc1cccnc1)C(=O)N[C@@H](Cc1ccccc1)[C@@H](O)[C@@H](O)[C@H](Cc1ccccc1)NC(=O)[C@H](NC(=O)CCc1cccnc1)C(C)C	> 100 µM		1.5 nM	9.5 µM		
CC(C)[C@H](NC(=O)N(C)CCc1ccccn1)C(=O)N[C@@H](Cc1ccccc1)[C@@H](O)[C@@H](O)[C@H](Cc1ccccc1)NC(=O)[C@H](NC(=O)N(C)CCc1ccccn1)C(C)C		355 µg/mL (≈ 431 µM)	22 nM		13000 nM	> 100 µM
CC(C)[C@H](NC(=O)N(C)Cc1nccs1)C(=O)N[C@@H](Cc1ccccc1)[C@@H](O)[C@H](O)[C@H](Cc1ccccc1)NC(=O)[C@H](NC(=O)N(C)Cc1nccs1)C(C)C		101 µg/mL (≈ 125 µM)	< 1 nM		390 nM	> 100 µM
CC(C)[C@H](NC(=O)OCc1ccccn1)C(=O)N[C@@H](Cc1ccccc1)[C@@H](O)[C@H](O)[C@H](Cc1ccccc1)NC(=O)[C@H](NC(=O)OCc1ccccn1)C(C)C		2.4 µg/mL (≈ 3.12 µM)	< 1 nM		60 nM	> 100 µM
